ChEMBL document CHEMBL4689842, “EUbOPEN Chemogenomics Library wave 1” (2021)
Values joined by “and” are separate entries in the source; they are usually repeats but may differ in a detail not shown here. Equal values may be shown once.

System: HEK-293T
Assay: Multiplex assay against HEK293T;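 for Population Tubulin-Different-Phenotype (%): share of the cells with healthy nuclei that show this phenotype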
Format: toxicity, cell-based
Settings: human
Procedure, shortened: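 Per cents of healthy-nucleus cells form the tubulin, mitochondrial-mass and membrane-permeability phenotype values. Live cells were stained at seeding with Hoechst33342, BioTracker Green Microtubule Cytoskeleton Dye, MitoTracker Red and Annexin V Alexa Fluor 680. After compound addition they were imaged on a CQ1 microscope at 37°C and 5% CO2, and CellPathfinder machine-learning gating split them into Hoechst high-intensity objects or normal cells, normal cells into healthy, pyknosed or fragmented nuclei, and pyknosed cells into mitotic or apoptotic.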

[1] = 12 h, 1 µM, compound concentration 1 uM, replicate 1
[2] = 12 h, 1 µM, compound concentration 1 uM, replicate 2
[3] = 12 h, 10 µM, compound concentration 10 uM, replicate 1
[4] = 12 h, 10 µM, compound concentration 10 uM, replicate 2
[5] = 24 h, 1 µM, compound concentration 1 uM, replicate 1
[6] = 24 h, 1 µM, compound concentration 1 uM, replicate 2
[7] = 24 h, 10 µM, compound concentration 10 uM, replicate 1
[8] = 24 h, 10 µM, compound concentration 10 uM, replicate 2
[9] = 48 h, 10 µM, compound concentration 10 uM, replicate 1
[10] = 48 h, 10 µM, compound concentration 10 uM, replicate 2

CNC(=O)c1nn(C)c2c1C(C)(C)Cc1cnc(Nc3ccc(N4CCN(C)CC4)cc3)nc1-2 [MILCICLIB]
Population Apoptotic (%) [1]: 28%
Population Fragmented Nuclei (%) [1]: 17%
Population Healthy Nuclei (%) [1]: 41%
Population Hoechst High Intensity Objects (%) [1]: 21%
Population Membrane Permeable-Phenotype (%) [1]: 9%
Population Mitochondria Different-Phenotype (%) [1]: 25%
Population Mitotic Cells (%) [1]: 71%
Population Normal (%) [1]: 78%
Population Pyknosed Nuclei (%) [1]: 40%
Population Tubulin-Different-Phenotype (%) [1]: 82%
Total Cell Count [1]: 581
Population Apoptotic (%) [2]: 23%
Population Fragmented Nuclei (%) [2]: 2%
Population Healthy Nuclei (%) [2]: 83%
Population Hoechst High Intensity Objects (%) [2]: 9%
Population Membrane Permeable-Phenotype (%) [2]: 3%
Population Mitochondria Different-Phenotype (%) [2]: 64%
Population Mitotic Cells (%) [2]: 76%
Population Normal (%) [2]: 90%
Population Pyknosed Nuclei (%) [2]: 14%
Population Tubulin-Different-Phenotype (%) [2]: 98%
Total Cell Count [2]: 860
Population Apoptotic (%) [3]: 29% and 75% and 67%
Population Healthy Nuclei (%) [3]: 36% and 49%
Population Hoechst High Intensity Objects (%) [3]: 18% and 11% and 13%
Population Mitochondria Different-Phenotype (%) [3]: 39% and 100% and 98%
Population Mitotic Cells (%) [3]: 70% and 24% and 32%
Population Normal (%) [3]: 81% and 88% and 86%
Population Pyknosed Nuclei (%) [3]: 38% and 43%
Population Tubulin-Different-Phenotype (%) [3]: 79% and 97%
Total Cell Count [3]: 581 and 226 and 425
Population Fragmented Nuclei (%) [4]: 6% and 3% and 2%
Population Hoechst High Intensity Objects (%) [4]: 6% and 8% and 9%
Population Membrane Permeable-Phenotype (%) [4]: 12% and 10% and 4%
Population Mitochondria Different-Phenotype (%) [4]: 87% and 90% and 57%
Population Mitotic Cells (%) [4]: 40% and 30% and 79%
Population Normal (%) [4]: 93% and 91% and 90%
Population Tubulin-Different-Phenotype (%) [4]: 91% and 100% and 99%
Population Apoptotic (%) [5]: 43%
Population Fragmented Nuclei (%) [5]: 21%
Population Healthy Nuclei (%) [5]: 33%
Population Hoechst High Intensity Objects (%) [5]: 19%
Population Membrane Permeable-Phenotype (%) [5]: 7%
Population Mitochondria Different-Phenotype (%) [5]: 64%
Population Mitotic Cells (%) [5]: 56%
Population Normal (%) [5]: 80%
Population Pyknosed Nuclei (%) [5]: 45%
Population Tubulin-Different-Phenotype (%) [5]: 78%
Total Cell Count [5]: 556
Population Apoptotic (%) [6]: 34%
Population Fragmented Nuclei (%) [6]: 2%
Population Healthy Nuclei (%) [6]: 82%
Population Hoechst High Intensity Objects (%) [6]: 9%
Population Membrane Permeable-Phenotype (%) [6]: 2%
Population Mitochondria Different-Phenotype (%) [6]: 81%
Population Mitotic Cells (%) [6]: 65%
Population Normal (%) [6]: 90%
Population Pyknosed Nuclei (%) [6]: 14%
Population Tubulin-Different-Phenotype (%) [6]: 98%
Total Cell Count [6]: 887
Population Apoptotic (%) [7]: 55% and 82% and 67%
Population Healthy Nuclei (%) [7]: 32% and 22% and 44%
Population Hoechst High Intensity Objects (%) [7]: 19% and 13%
Population Membrane Permeable-Phenotype (%) [7]: 10% and 2%
Population Mitochondria Different-Phenotype (%) [7]: 63% and 100% and 98%
Population Mitotic Cells (%) [7]: 44% and 17% and 32%
Population Normal (%) [7]: 80% and 86%
Population Pyknosed Nuclei (%) [7]: 42% and 69% and 48%
Population Tubulin-Different-Phenotype (%) [7]: 80% and 91%
Total Cell Count [7]: 565 and 241 and 453
Population Fragmented Nuclei (%) [8]: 6% and 3% and 4%
Population Hoechst High Intensity Objects (%) [8]: 6% and 7%
Population Membrane Permeable-Phenotype (%) [8]: 6% and 4%
Population Mitochondria Different-Phenotype (%) [8]: 92% and 95% and 77%
Population Normal (%) [8]: 93% and 92%
Population Tubulin-Different-Phenotype (%) [8]: 94% and 95% and 98%
Population Apoptotic (%) [9]: 87% and 71%
Population Fragmented Nuclei (%) [9]: 14%
Population Healthy Nuclei (%) [9]: 17% and 42%
Population Hoechst High Intensity Objects (%) [9]: 13% and 11%
Population Membrane Permeable-Phenotype (%) [9]: 0%
Population Mitochondria Different-Phenotype (%) [9]: 100% and 99%
Population Mitotic Cells (%) [9]: 12% and 28%
Population Normal (%) [9]: 86% and 88%
Population Pyknosed Nuclei (%) [9]: 68% and 49%
Population Tubulin-Different-Phenotype (%) [9]: 92%
Total Cell Count [9]: 263 and 534
Population Apoptotic (%) [10]: 86% and 89%
Population Fragmented Nuclei (%) [10]: 6% and 7%
Population Healthy Nuclei (%) [10]: 21% and 15%
Population Hoechst High Intensity Objects (%) [10]: 12% and 9%
Population Membrane Permeable-Phenotype (%) [10]: 2%
Population Mitochondria Different-Phenotype (%) [10]: 91%
Population Mitotic Cells (%) [10]: 13% and 10%
Population Normal (%) [10]: 87% and 90%
Population Pyknosed Nuclei (%) [10]: 71% and 76%
Population Tubulin-Different-Phenotype (%) [10]: 85% and 70%
Total Cell Count [10]: 182 and 236
